Screening data deposited in PubChem BioAssay by several laboratories.
Hits are enriched below; roughly 2% of the tested compounds scored in any of these assays.
14-3-3 Bad PPI = disrupts binding of bovine 14-3-3 zeta to phospho-Bad peptide. P63103. TR-FRET 14-3-3zeta/Dy647-pBad peptide displacement, 1 h. inhibition, % at 21.7 µM. 220,000 tested, 0.71% active. AID 781;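 active = inhibition above about 70%, limit read from the data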;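 also: 0% = full 14-3-3 plus peptide FRET controls and 100% = background without 14-3-3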
Diaphorase act = counter-screen for diaphorase-based assays: diaphorase activators and chemical reducers; activation factor at 20 µM; AID 1229; Diaphorase/resazurin coupled assay, resorufin fluorescence, 16 min; stronger effect = higher value; 1 = vehicle wells, 0 = NADH-free wells; 190,000 tested, 0.005% active;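 active = diaphorase activity raised at least twofold by the compound at 20 µM; inactive = activation factor below 2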
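Test system: Clostridium kluyveri diaphorase, purified enzyme; input: enzyme 0.07 U/mL final; buffer or medium: 50 mM HEPES pH 7.4 with 4.542 mM MgCl2, 0.005% Tween 20; also added: 0.114 mM NADH and 0.1 mM resazurin, final amounts; schedule: 16 min enzyme reaction, ambient temperature; technique: fluorescence of resorufin, 544 nm excitation, 590 nm emission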
Hck Nef HTS = blocks Nef-activated human Hck kinase; Recombinant Hck-YEEI plus Nef, Z-Lyte FRET kinase assay; 220,000 tested, 0.68% active; inhibition, % at 20 µM; P08631;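 active = Hck-Nef kinase inhibition above about 50%, limit read from the data; inactive = inhibition below that limit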;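 also: 0% = DMSO with Hck plus Nef and 100% = Hck alone without Nef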
p47phox inh = blocks human p47phox regulatory protein of NADPH oxidases; P14598; p47phox/p22phox peptide binding, fluorescence polarization, 2 h; inhibition, % at 24.7 µM; 220,000 tested, 0.53% active; AID 1274;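 also: 0% = p47phox with labelled peptide and 100% = labelled peptide alone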
eIF4E-4G inh = eIF4E/eIF4G interaction inhibition in translation initiation. P63073+Q04637. TR-FRET eIF4E-eIF4GI(517-606) binding, 2 h. inhibition, % at 21.7 µM. 220,000 tested, 0.37% active;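 also: 0% = full FRET control wells and 100% = background wells lacking eIF4GI fragment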
Active calls of the source: *; nt = no result given; [ ] = another dose, or the depositor's remark.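 The calls were made as follows, unless noted: active = inhibition above about 30% (limit read from the data); inactive = the rest.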

SMILES	14-3-3 Bad PPI	Diaphorase act	Hck Nef HTS	p47phox inh	eIF4E-4G inh
CCc1ccc(NC(=O)CCN2C(=O)c3cccnc3C2=O)cc1	-12.4	0.9	-0.5	0.5	-7.8
CCOC(=O)c1c(CSc2nc(C)cc(C)c2C#N)n(C)c2cc(Br)c(OC(C)=O)cc12	-24.5	0.9	1.1	-11.9	5.0
CCCCOCC1CC(CC#CCN2CCCCC2)C(=O)O1 (configuration not stated)	77.5*	0.9	16.0	-4.4	1.5
N=C1/C(=C\c2ccc(-c3ccc(C(=O)O)cc3)o2)C(=O)N=C2SC=C(c3ccccc3)N12	80.3*	nt	103.0*	-38.7	64.5*
CC(C)CC(=O)N1CCN(Cc2cccc(F)c2)CC1	78.7*	0.9	-0.3	-7.1	72.5*
CCN1CCN(CCCNC(=O)c2ccc(/C=C3/Sc4ccccc4N(Cc4ccccc4F)C3=O)cc2)CC1	80.8*	1.6	-7.7	89.9*	19.4
CC(C)(C)Nc1nc2ccc([N+](=O)[O-])cc2o1	-5.8	nt	5.6	-5.5	0.0
COc1ccc(N2C(=O)C(CN3CCCCC3)C2c2ccccc2)cc1 (configuration not stated)	88.9*	1.2	27.2	-9.5	-0.3
O=C(CSCc1ccccc1Br)N/N=C/c1ccccc1C(=O)O	82.9*	1	5.9	7.0	-3.3
CCc1c(C)c2cc(Cl)c(O)c(CN3CCCCC3)c2oc1=O	nt	0.9	118.3*	-10.7	nt
CNS(=O)(=O)c1ccc(C(C)(C)C)cc1	-2.5	1	17.2	-12.2	1.8
O=C(CN1CCc2ccccc2C1)Nc1cccc(S(=O)(=O)N2CCCC2)c1	80.1*	0.7	-10.7	9.3	1.9
CCCCCCNC(=O)N[C@H](C(=O)NCCC[C@H]1CN2C(=NC[C@H]2C)N1CCC(c1ccccc1)c1ccccc1)C(C)O (some centres not stated)	1.4	nt	-20.2	87.2*	52.6*
Cc1ccc(SC(=O)c2c(C)noc2-c2cc(C)on2)cc1	-2.4	nt	18.9	-7.8	1.3
CC(C(=O)c1ccccc1)n1c(N2CCOCC2)nc2c1c(=O)n(C)c(=O)n2C (configuration not stated)	-1.5	1	-7.4	54.8*	0.1
Cc1ccc(C(=O)N2c3ccccc3CC2C)o1 (configuration not stated)	-3.2	1	26.9	41.1*	4.8
CCN(CC)C(=O)C1CCCN(Cc2ccccc2C(F)(F)F)C1 (configuration not stated)	70.9*	0.8	-3.3	1.8	-1.8
CCN(CC)c1nc2c(c(=O)n(C)c(=O)n2C)n1CC(=O)c1ccccc1	-0.9	nt	8.1	-10.6	1.4
Cn1c(SCc2ccccc2)nnc1-c1ccc2nonc2c1	-8.8	nt	14.3	-4.3	-0.8
Clc1nc2c(-c3ccccc3)nnn2c2ccccc12	0.8	nt	-10.7	-15.8	5.6
CCOC(=O)CN(c1ccccn1)S(=O)(=O)c1ccc(OC)cc1	-1.7	1	18.4	-1.6	1.2
O=C(C1CCC1)N1CCN(Cc2ccccc2)CC1	11.7	0.9	4.9	4.5	5.4
Cc1cc(C)c(S(=O)(=O)/N=C2/C=C(SCC(=O)O)C(=O)c3ccccc32)cc1C	70.3*	0.7	33.9	-2.3	11.1
CCOC(=O)Nc1ccc(C)cc1C	4.3	0.9	-16.0	117.0*	8.2
NC(=O)c1cc2ccc(O)cc2oc1=NCc1ccccc1	2.8	0.9	103.6*	-4.9	3.0
SMILES	14-3-3 Bad PPI	Diaphorase act	Hck Nef HTS	p47phox inh	eIF4E-4G inh
C=C(C)C(=O)Nc1cccnc1Oc1ccc(F)cc1F	-2.1	nt	12.8	2.1	1.0
COc1ccc(NC(=O)CCCN2C(=O)/C(=C\c3ccco3)SC2=S)cc1	-4.3	0.7	3.7	-30.6	-4.2
COc1cc(/C=N/NC(=O)c2cc(-c3ccc4c(c3)OCO4)n[nH]2)ccc1O	2.0	1	2.7	-0.1	-0.2
CC1Cc2ccccc2N1C(=O)CNCCCN(C)C (configuration not stated)	76.5*	0.9	4.9	-3.0	-1.7
O=C(CSCC(=O)Nc1ccc2ccccc2c1)NCc1ccccc1	-2.1	0.8	1.4	-2.5	37.0*
CC[n+]1c(/C=C/N(C)c2ccccc2)oc2ccc(Cl)cc21	-10.5	0.8	0.7	-3.4	6.6
O=C(N/N=C/c1cc(Cl)ccc1O)c1ccc(Br)cc1	20.8	1	0.2	-21.3	19.1
CN1CCN(C2=CC(=O)OC23CCCCC3)CC1	-7.3	1	7.9	-2.5	84.1*
ClC(/C=N/n1cnnc1)=C/c1ccccc1	2.9	nt	20.6	-3.7	-0.2
CCCCC1=CC2=CC(=O)C(C)(OC(=O)C3CCCC3)C(=O)C2=CO1 (configuration not stated)	-0.6	nt	27.1	-31.9	3.7
COc1ccc(-c2cc(C(F)(F)F)n3ncc(C(=O)N(C)Cc4ccccc4)c3n2)cc1	1.1	0.9	-16.2	nt	4.0
COc1ccc(SN=C2C(C)=CC(=O)C=C2C)cc1	-11.5	0.8	23.3	37.8*	-6.8
O=C(c1ccc(Cl)c(S(=O)(=O)N2CCCC2)c1)N1CCN(c2ncccn2)CC1	-13.4	0.9	25.3	-17.8	-1.8
O=C(CSc1nncc2ccccc12)N1CCCCC1	-12.8	1	23.6	6.1	-3.4
CCc1cc(=O)oc2c(CN3CCN(C)CC3)c(O)c(Cl)cc12	4.9	0.9	163.1*	-5.8	3.4
CCN=C(N/N=C/c1ccc([N+](=O)[O-])cc1)SC	64.6	0.9	-1.3	-5.2	30.5*[fluorescence artefact?]
CCN(CCO)c1ccc(-n2c(N)c(C(=O)OC)c3nc4ccccc4nc32)cc1	87.0*	0.7	11.9	17.7	9.4
COCCn1nnnc1C(c1ccc2ncccc2c1)N1CCc2ccccc21 (configuration not stated)	2.3	0.9	5.0	4.4	-3.8
Cc1cccc(OCC(=O)Nc2ccccc2-c2ccccc2)c1	-4.1	0.9	3.9	-10.5	16.3
COc1ccccc1C1CCN(C(=O)c2cccc([N+](=O)[O-])c2)CC1	0.2	nt	11.1	-13.9	-3.1
CC(=O)Nc1ccc(S(=O)(=O)NCc2ccc(C(=O)NCc3ccc4c(c3)OCO4)cc2)cc1	4.9	1	-0.1	-10.2	-9.8
Oc1ccc(-c2nc3ccccc3s2)c(O)c1	7.6	nt	163.0*	-20.2	0.7
CC(=O)Nc1nc(CCN2C(=O)c3ccccc3C2=O)cs1	7.5	1.1	13.0	45.3*	0.1
O=C(C(c1ccccc1)c1ccccc1)N1CCN(Cc2ccccn2)CC1	71.0*	0.8	-14.0	-9.5	-0.8
CN1C(=O)C(O)(CC(=O)/C=C/c2ccco2)c2cc(Br)ccc21 (configuration not stated)	83.2*	0.8	0.7	-5.1	-3.8
